# Experimental data from ChEMBL document CHEMBL4732095, “Novel naphthylamide derivatives as dual-target antifungal inhibitors: Design, synthesis and biological evaluation” (Eur J Med Chem, 2021).
# Calls of active or inactive are those of the source. The calls are words filed in the database; no cut-off is given here.
# Assays:
# Candida albicans SC5314 [1] = test: Inhibition of SE/CYP51 in Candida albicans ATCC SC5314 assessed as ergosterol level at […] ug/ml incubated for 48 hrs by LC/MS analysis (reference value: 95.1 %); parameters: scale not given: the % may be the effect or the level left; settings: dose 0.125 µg/ml
# [2] = Toxicity in mouse infected with Candida albicans SC5314 assessed as change in lung morphology administered via abdomen for 7 days by H and E staining based histological analysis; settings: in vivo, ip, 168 h, time 7 day
# Method in brief: (§1)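 Mice infected with C. albicans SC5314 by subcutaneous abdominal injection, then randomized into saline, and two compound-treated groups. Treatment given by abdominal injection for 7 days, with body weight monitored. Heart, liver, spleen, lung, kidney and infected abdominal tissue harvested for H&E histology.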
# Candida albicans [3] = test: Antifungal activity against fluconazole-resistant Candida albicans 632 assessed as inhibition of microbial growth by NCCLS protocol based method; format: functional
# [4] = Toxicity in mouse infected with Candida albicans SC5314 assessed as change in heart morphology administered via abdomen for 7 days by H and E staining based histological analysis; settings: in vivo, ip, 168 h, time 7 day; method in brief: as §1
# Candida albicans [5] = test: Antifungal activity against Candida albicans ATCC SC5314 assessed as induction of cell fracture at 10 nM/mL by polarizing microscopy; format: functional, organism-based; settings: dose 10.0 nmol/ml
# Method in brief: (§2)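 C. albicans ATCC SC5314 observed by polarizing microscopy over treatment time. Untreated, fluconazole- and naftifine-treated control groups were included. Cell density, dividing cells and cell fracture were assessed, with cell counts taken per field.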
# [6] = Toxicity in mouse infected with Candida albicans SC5314 assessed as change in liver morphology administered via abdomen for 7 days by H and E staining based histological analysis; settings: in vivo, ip, 168 h, time 7 day; method in brief: as §1
# [7] = Toxicity in mouse infected with Candida albicans SC5314 assessed as change in kidney morphology administered via abdomen for 7 days by H and E staining based histological analysis; settings: in vivo, ip, 168 h, time 7 day; method in brief: as §1
# Candida albicans SC5314 [8] = test: Inhibition of SE/CYP51 in Candida albicans ATCC SC5314 assessed as squalene level at 4 ug/ml incubated for 48 hrs by LC/MS analysis; parameters: scale not given: the % may be the effect or the level left; settings: dose 4.0 µg/ml
# Method in brief: (§3)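 C. albicans SC5314 cells exposed to compound at 0.125, 0.5 or 4 μg/mL for 48 h, alongside untreated, fluconazole and naftifine controls. Sterols (ergosterol, squalene, lanosterol, eburicol, unknown) analysed by LC-MS. Each component expressed as percentage of total sterols from peak area ratios.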
# Candida albicans [9] = test: Antifungal activity against Candida albicans ATCC SC5314 assessed as reduction in size of fungal cells (reference value: 8.29 micrometer); format: functional
# [10] = target: Lanosterol 14-alpha demethylase (Candida albicans (strain SC5314 / ATCC MYA-2876) (Yeast), UniProt P10613); test: Inhibition of Candida albicans ATCC SC5314 CYP51 incubated for 30 mins by HPLC method
# Chain of Lanosterol 14-alpha demethylase (P10613 whole entry): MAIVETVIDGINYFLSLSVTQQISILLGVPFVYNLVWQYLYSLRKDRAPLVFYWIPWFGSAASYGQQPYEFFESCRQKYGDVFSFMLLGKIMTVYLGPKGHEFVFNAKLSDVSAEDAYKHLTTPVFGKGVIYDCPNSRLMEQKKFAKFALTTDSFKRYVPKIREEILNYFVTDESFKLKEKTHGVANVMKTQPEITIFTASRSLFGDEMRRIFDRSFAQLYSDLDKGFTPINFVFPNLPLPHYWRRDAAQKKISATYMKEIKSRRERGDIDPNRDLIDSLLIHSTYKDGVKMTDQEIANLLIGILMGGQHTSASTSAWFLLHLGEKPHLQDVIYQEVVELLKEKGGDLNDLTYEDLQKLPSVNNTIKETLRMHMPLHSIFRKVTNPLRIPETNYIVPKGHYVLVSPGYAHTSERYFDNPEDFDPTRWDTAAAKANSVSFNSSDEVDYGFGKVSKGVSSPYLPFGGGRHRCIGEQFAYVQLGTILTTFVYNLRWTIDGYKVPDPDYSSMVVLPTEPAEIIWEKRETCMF
# Candida albicans [11] = test: Antifungal activity against Candida albicans ATCC SC5314 assessed as decrease in fungal cell density at 10 nM/mL by polarizing microscopy; format: functional, organism-based; settings: dose 10.0 nmol/ml; method in brief: as §2
# Candida albicans [12] = test: Antifungal activity against Candida albicans ATCC SC5314 assessed as reduction in cell division at 10 nM/mL by polarizing microscopy; format: functional, organism-based; settings: dose 10.0 nmol/ml; method in brief: as §2
# [13] = Renal toxicity in mouse infected with Candida albicans SC5314 assessed as effect on blood urea nitrogen level administered via abdomen for 7 days (reference value: 6.8 +/-0.4 mmol/L); settings: in vivo, ip, 168 h, time 7 day
# [14] = Hepatotoxicity in mouse infected with Candida albicans SC5314 assessed as effect on alanine aminotransferase level in plasma administered via abdomen for 7 days (reference value: 105 +/- 8.3 IU/L); format: toxicity; settings: ip, 168 h, time 7 day
# Candida albicans SC5314 [15] = test: Inhibition of SE/CYP51 in Candida albicans ATCC SC5314 assessed as ergosterol level at 0.5 ug/ml incubated for 48 hrs by LC/MS analysis (reference value: 95.1 %); parameters: scale not given: the % may be the effect or the level left; settings: dose 0.5 µg/ml; method in brief: as §3
# Candida albicans [16] = test: In vivo antifungal activity against Candida albicans infected in mouse assessed as disappearance of cell nuclear aggregation injected via abdomen for 7 days by H and E staining based histological analysis; format: functional, organism-based; settings: SC5314, time 7.0 day; method in brief: as §1
# Candida albicans [17] = test: Antifungal activity against fluconazole-resistant Candida albicans 904 assessed as inhibition of microbial growth by NCCLS protocol based method; format: functional
# Candida albicans [18] = test: Antifungal activity against Candida albicans ATCC SC5314 assessed as reduction in survival rate of fungal cells (reference value: 97%); format: functional
# [19] = Stability in human plasma assessed as compound remaining incubated for 120 mins; format: ADME, cell-free; settings: read-out: Stabilty
# Method in brief: (§4)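 Compound incubated in human plasma. Percent remaining measured at 60 and 120 min.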
# Candida albicans SC5314 [20] = test: Inhibition of SE/CYP51 in Candida albicans ATCC SC5314 assessed as lanosterol level at 0.5 ug/ml incubated for 48 hrs by LC/MS analysis; parameters: scale not given: the % may be the effect or the level left; settings: dose 0.5 µg/ml; method in brief: as §3
# Candida albicans [21] = test: Antifungal activity against Candida albicans ATCC 10231 assessed as inhibition of microbial growth by NCCLS protocol based method; format: functional
# Method in brief: (§5)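 Broth MIC50 determined following NCCLS guidelines in Sabouraud medium, with fungal suspension in 24-well format. Compound tested at 0.0625, 0.125, 0.5, 1, 2, 4, 8 and 16 μg/mL. Plates cultured statically at 35 °C. MIC50 is the lowest concentration giving 50% growth inhibition. Naftifine and fluconazole served as positive controls.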
# Candida albicans [22] = test: In vivo antifungal activity against Candida albicans SC5314 infected in mouse assessed as uniform cell distribution injected via abdomen for 7 days by H and E staining based histological analysis; format: functional, organism-based; settings: time 7.0 day; method in brief: as §1
# Candida albicans SC5314 [23] = test: Inhibition of SE/CYP51 in Candida albicans ATCC SC5314 assessed as eburicol level at […] ug/ml incubated for 48 hrs by LC/MS analysis (reference value: 1.4 %); parameters: scale not given: the % may be the effect or the level left; settings: dose 0.125 µg/ml
# Candida albicans [24] = test: Antifungal activity against fluconazole-resistant Candida albicans 901 assessed as inhibition of microbial growth by NCCLS protocol based method; format: functional
# Candida albicans SC5314 [25] = test: Inhibition of SE/CYP51 in Candida albicans ATCC SC5314 assessed as unknown sterol level at […] ug/ml incubated for 48 hrs by LC/MS analysis (reference value: 3.5 %); parameters: scale not given: the % may be the effect or the level left; settings: dose 0.125 µg/ml
# [26] = Stability in human plasma assessed as compound remaining incubated for 60 mins; format: ADME, cell-free; settings: read-out: Stabilty; method in brief: as §4
# Candida albicans [27] = test: Antifungal activity against fluconazole-resistant Candida albicans 17# assessed as inhibition of microbial growth by NCCLS protocol based method; format: functional
# Pichia kudriavzevii = test: Antifungal activity against Candida krusei ATCC 6258 assessed as inhibition of microbial growth by NCCLS protocol based method; format: functional; method in brief: as §5
# Candida albicans SC5314 [28] = test: Inhibition of SE/CYP51 in Candida albicans ATCC SC5314 assessed as lanosterol level at 4 ug/ml incubated for 48 hrs by LC/MS analysis; parameters: scale not given: the % may be the effect or the level left; settings: dose 4.0 µg/ml; method in brief: as §3
# Aspergillus fumigatus = test: Antifungal activity against Aspergillus fumigatus KM8001 assessed as inhibition of microbial growth by NCCLS protocol based method; format: functional; method in brief: as §5
# Candida albicans [29] = test: Antifungal activity against fluconazole-resistant Candida albicans CaR assessed as inhibition of microbial growth by NCCLS protocol based method; format: functional
# [30] = Hepatotoxicity in mouse infected with Candida albicans SC5314 assessed as effect on aspartate aminotransferase level in plasma administered via abdomen for 7 days (reference value: 104.7 +/- 5.2 IU/L); format: toxicity; settings: ip, 168 h, time 7 day
# Candida albicans SC5314 [31] = test: Inhibition of SE/CYP51 in Candida albicans ATCC SC5314 assessed as eburicol level at 4 ug/ml incubated for 48 hrs by LC/MS analysis (reference value: 1.4 %); parameters: scale not given: the % may be the effect or the level left; settings: dose 4.0 µg/ml; method in brief: as §3
SMILES,Activity (Candida albicans SC5314 [1]),Activity [2],MIC50 (Candida albicans [3]),Activity [4],Activity (Candida albicans [5]),Activity [6],Activity [7],Activity (Candida albicans SC5314 [8]),Activity (Candida albicans [9]),IC50 [10],Activity (Candida albicans [11]),Activity (Candida albicans [12]),Activity [13],Activity [14],Activity (Candida albicans SC5314 [15]),Activity (Candida albicans [16]),MIC50 (Candida albicans [17]),Activity (Candida albicans [18]),remaining at 2 h [19],Activity (Candida albicans SC5314 [20]),other results
CC(NC(=O)c1cccc2ccccc12)C(=O)NC(Cn1ccnc1)C(=O)c1ccccc1 (stereo unspecified),66.4%,Non-Toxic,8 µg/mL,Non-Toxic,Active,Non-Toxic,Non-Toxic,27.9%,7.51 um,537 nM,Active,Active,6.4 mmol/L,106 IU/L,29.9%,Active,4 µg/mL,11%,92.1%,8.7%,MIC50 (Candida albicans [21]): 0.125 µg/mL; Activity (Candida albicans [22]): Active; Activity (Candida albicans SC5314 [23]): 17.5%; MIC50 (Candida albicans [24]): 4 µg/mL; Activity (Candida albicans SC5314 [25]): 5.4%; remaining at 1 h [26]: 96.3%; MIC50 (Candida albicans [27]): 2 µg/mL; MIC50 (Pichia kudriavzevii): 0.25 µg/mL; Activity (Candida albicans SC5314 [28]): 12.5%; MIC50 (Aspergillus fumigatus): 4 µg/mL; MIC50 (Candida albicans [29]): 4 µg/mL; Activity [30]: 112.3 IU/L; Activity (Candida albicans SC5314 [31]): 42.6%
O=C(NC(Cn1ccnc1)C(=O)NCc1ccncc1)c1ccc2ccccc2c1 (stereo unspecified),68.4%,Non-Toxic,8 µg/mL,Non-Toxic,Active,Non-Toxic,Non-Toxic,20.5%,7.53 um,1150 nM,Active,Active,7.3 mmol/L,102 IU/L,35.6%,Active,> 16 µg/mL,16%,91.6%,7.2%,MIC50 (Candida albicans [21]): 0.25 µg/mL; Activity (Candida albicans [22]): Active; Activity (Candida albicans SC5314 [23]): 13.6%; MIC50 (Candida albicans [24]): 4 µg/mL; Activity (Candida albicans SC5314 [25]): 5%; remaining at 1 h [26]: 94.5%; MIC50 (Candida albicans [27]): 4 µg/mL; MIC50 (Pichia kudriavzevii): 0.25 µg/mL; Activity (Candida albicans SC5314 [28]): 10.9%; MIC50 (Aspergillus fumigatus): 4 µg/mL; MIC50 (Candida albicans [29]): 8 µg/mL; Activity [30]: 108.6 IU/L; Activity (Candida albicans SC5314 [31]): 49.3%
